Screening results deposited in PubChem BioAssay by several laboratories.
The list is not random: actives were taken first. Their share in the collection is about 2.4%.
TCR-CD3 inh: human TCR-CD3 binding inhibition. 0.37% of 360,000 active. TAMRA-labeled TCR probe fluorescence, biochemical. inhibition, % at 9.4 µM; in the data active means inhibition above about 19%;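 further: recombinant mutant TCR 2C K166C tagged with TAMRA read by polarization; 0% = receptor in buffer alone and 100% = receptor with positive control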
SIAE inh: blocks human sialic acid acetylesterase; Q9HAT2; SIAE FP-Rh probe binding, fluorescence polarization; inhibition, % at 9.66 µM; 0.69% of 370,000 active;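 active means inhibition above a cutoff: mean of compounds within the control limits plus 3 SD of those, cut at about 17% in these data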;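 further: 0% = plate median of compound wells and 100% = probe without SIAE protein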
Target sequence (Q9HAT2 whole entry, looked up): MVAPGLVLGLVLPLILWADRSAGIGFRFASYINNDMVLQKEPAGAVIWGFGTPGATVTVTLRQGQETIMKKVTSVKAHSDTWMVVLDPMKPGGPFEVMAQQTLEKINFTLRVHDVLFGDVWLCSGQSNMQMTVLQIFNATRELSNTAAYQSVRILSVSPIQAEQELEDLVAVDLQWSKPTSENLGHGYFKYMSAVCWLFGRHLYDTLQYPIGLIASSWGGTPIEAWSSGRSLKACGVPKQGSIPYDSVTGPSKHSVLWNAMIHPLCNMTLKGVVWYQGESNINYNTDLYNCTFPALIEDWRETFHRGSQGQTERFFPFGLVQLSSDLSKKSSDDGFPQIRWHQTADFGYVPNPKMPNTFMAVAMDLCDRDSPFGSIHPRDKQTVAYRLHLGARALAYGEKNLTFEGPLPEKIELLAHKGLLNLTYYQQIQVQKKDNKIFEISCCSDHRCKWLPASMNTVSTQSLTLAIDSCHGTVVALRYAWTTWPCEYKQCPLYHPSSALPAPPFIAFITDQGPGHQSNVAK
TDP2 absorb: TDP2 (human) inhibition, absorbance primary screen; recombinant TDP2, T5PNP hydrolysis, p-nitrophenol absorbance 415 nm; inhibition, % at 12.8 µM; 0.34% of 370,000 active; AID 720702;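 active means inhibition above the mean of all tested compounds plus 3 SD, set per campaign, cut at about 25% in these data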;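 further: 0% = DMSO with enzyme and 100% = buffer with substrate but no TDP2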
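Test system: human TDP2 enzyme; Input: 120 nM TDP2 per well; Buffer or medium: Mg2+-containing Tris-HCl buffer, pH 7.5; Reagent: 5 mM T5PNP; Dosing: 12.8 µM single point, 1% DMSO; Incubation: reaction 2 h, 37 °C; Detection: p-Nitrophenol epi absorbance; Read-out: % inhibition relative to enzyme-containing and enzyme-free wells; Replicates: single well per compound.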
GSTO1 inh: GSTO1 inhibition, counter-screen for RBBP9 inhibitors; P78417; 1.1% of 300,000 active; recombinant GSTO1, activity-based probe fluorescence polarization; inhibition, % at 5.96 µM;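 active means inhibition above the campaign mean inhibition plus 3 SD, cut at about 35% in these data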;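 further: 0% = GSTO1-1 with DMSO and 100% = wells lacking GSTO1-1 enzyme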
Apaf1 inhib: human Apaf-1 inhibition. reconstituted apoptosome caspase-3 activity, DEVD-Rh110 fluorescence. inhibition, % at 20 µM. 0.71% of 330,000 active. AID 489030; active means inhibition of at least 40% at 20 µM;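 further: plate controls were DMSO wells for no effect and DEVD-CHO caspase inhibitor wells for full effect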
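Material: reconstituted apoptosome with Apaf-1, cytochrome c, caspase-9, procaspase-3, dATP / Buffer or medium: pH 7.5 Hepes buffer with CHAPS, BSA, DTT / Also added: cytochrome c with DEVD-Rh110 / Schedule: compound with Apaf-1, dATP, procaspase-3 30 min, then 50 min reaction, room temperature / Technique: rhodamine 110 fluorescence at Ex 480/Em 540 nm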
PAD4 inh: PAD4 (human) enzyme inhibition. 0.41% of 330,000 active. recombinant PAD4, RCA probe fluorescence polarization. inhibition, % at 6.36 µM. AID 485272;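 active means percent inhibition above a cutoff equal to the mean of all tested compounds plus 3 SD, cut at about 15% in these data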;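 further: 0% = PAD4 with RCA probe and DMSO and 100% = probe without PAD4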
Starred values were filed as active, the others as inactive; nt = no result given.

SMILES | TCR-CD3 inh | SIAE inh | TDP2 absorb | GSTO1 inh | Apaf1 inhib | PAD4 inh
CNc1nc(NCc2ccccc2)c2ccccc2n1 | -5.5 | -2.9 | 4.7 | 2.7 | -8.2 | -0.8
Cn1c(=O)c2c(-c3ccc(C(C)(C)C)cc3)n(CC3CCCO3)cc2n(C)c1=O (stereo not drawn) | 2.8 | 2.8 | -4.7 | 0.5 | 8.7 | 3.6
O=S(=O)(c1ccc2ccccc2c1)N1CCOCC1 | 7.5 | 2.8 | 4.7 | -1.2 | 0.4 | -1.5
Cc1sc2ncnc(NCCCN3CCCC3=O)c2c1C | -0.1 | -5.5 | 5.3 | 36.9* | -7.8 | 0.3
NC(=S)NN=Cc1nccc2ccccc12 | -4.8 | -1.6 | -5.4 | nt | nt | nt
Cc1nn(-c2ccccc2)c(Cl)c1/C=N/Nc1ccc(S(=O)(=O)Nc2ccccc2C(=O)O)cc1[N+](=O)[O-] | 0.3 | 17.6* | 3.0 | 3.9 | 16.1 | -3.0
CC1(C)c2ssc(=S)c2-c2ccccc2N1C(=O)c1ccco1 | -1.1 | 22.0* | 1.8 | -1.9 | 13.2 | 0.1
CN(C(=O)COC(=O)c1cc(S(=O)(=O)N2CCOCC2)c(Cl)cc1Cl)C1CCS(=O)(=O)C1 (stereo not drawn) | -1.6 | -4.7 | -5.2 | 54.4* | -155.9 | 5.5
O=C(CCC1CCCC1)NNC(=O)c1cc2ccccc2cc1O | 5.1 | 1.4 | -4.6 | 20.1 | 19.1 | -6.5
COc1ccc(OC)c(C2CC(=O)N3CN(c4cccc(Cl)c4)CSC3=C2C#N)c1 (stereo not drawn) | -6.2 | -0.5 | 11.5 | 1.1 | 80.5* | -5.6
CC1(OC(=O)c2cnc3ccccc3n2)C(=O)C=C2C=C(C3CC3)OC=C2C1=O (stereo not drawn) | nt | nt | nt | 42.6* | -1.7 | 37.9*
CCc1cccc(OCC(=O)N(C)CC(=O)Nc2cccc(F)c2)c1 | 4.6 | -0.9 | -5.2 | -2.6 | 12.2 | 0.3
COc1ccc(C(c2c(N)[nH]c(=S)[nH]c2=O)c2c(N)[nH]c(=S)[nH]c2=O)cc1 | 0.3 | 8.0 | -2.7 | 6.9 | 2.6 | 0.1
O=C1c2ccccc2C(=O)c2c1ccc(O)c2O | 16.4 | 18.7* | 5.5 | nt | nt | nt
CC1=C(C)/C(=N\OS(=O)(=O)c2ccccc2)C=CC1=O | nt | nt | nt | 34.9* | 0.1 | 1.9
CCOC(=O)c1ccc(N2CSC3=C(C#N)C(c4ccc(OC)cc4OC)CC(=O)N3C2)cc1 (stereo not drawn) | -6.0 | 2.7 | 8.1 | 4.8 | 50.3* | 3.5
Cc1ccc2nc(CCl)[n+]([O-])c(-c3ccccc3)c2c1 | -3.0 | 3.5 | 5.8 | 35.5* | 2.7 | -9.8
O=C(c1ccc(-c2ccccc2Cl)o1)N1CCC1 | 2.8 | -5.9 | -2.0 | nt | 9.5 | nt
COc1ccc(N(CC(=O)NCCOc2ccccc2)S(=O)(=O)c2ccc(C)cc2)cc1 | 5.3 | 5.0 | -5.7 | 2.1 | 29.2 | -2.4
O=C(Nc1ccc(F)c(Cl)c1)NC1CC1 | 14.1 | 0.4 | -6.3 | 1.9 | -8.6 | -4.7
Cc1cc(C)c(NC(=O)COC(=O)c2ccc([N+](=O)[O-])s2)c(C)c1 | 0.7 | 2.4 | -8.1 | 5.8 | 18.1 | -8.3
c1csc(Cc2nn3c(-c4ccncc4)nnc3s2)c1 | -2.7 | -6.1 | 6.9 | -0.1 | 77.5* | -3.0
CCOC(=O)C1CCN(S(=O)(=O)c2ccc3c(c2)CC(=O)N3C)CC1 | -4.2 | 5.1 | 25.0* | 27.5 | 10.6 | 3.9
O=C(COC(=O)Cc1c[nH]c2ccccc12)Nc1ccccc1C(F)(F)F | -2.6 | 4.1 | 12.6 | nt | 1.6 | 0.3
Cc1ccccc1SCC(=O)NNC(=O)c1ccncc1 | 7.6 | -1.5 | -0.4 | nt | -12.8 | 0.9
O=C1C(Cl)=C(N2CCCC2)C(=O)N1c1ccc(F)cc1 | 3.8 | 1.6 | 8.3 | 35.4* | -7.8 | 2.8
CCOC(=O)C(C(C)=O)c1c(Br)c(O)c(O)c2c(C(=O)c3ccc(C)cc3)coc12 (stereo not drawn) | -0.9 | -3.6 | -2.7 | 67.4* | 7.4 | 2.4
Cc1ccc(NS(=O)(=O)c2ccc3c(c2)oc(=O)n3C)cc1C | 2.8 | -3.9 | 3.6 | 36.8* | 9.1 | -0.8
COc1ccc(C(=O)Oc2c(C)occc2=O)cc1OC | 2.2 | -2.4 | 0.5 | -9.2 | -13.3 | 1.3
